Test results taken from ChEMBL document CHEMBL4477216, “Discovery and Optimization of Small Molecule Splicing Modifiers of Survival Motor Neuron 2 as a Treatment for Spinal Muscular Atrophy” (J Med Chem, 2016).

Columns and labels:
Homo sapiens [1] = organism: Homo sapiens; assay: Inhibition of mRNA splicing of SMN2 exon 7 in GM03813 fibroblasts derived from SMA patient assessed as compound concentration required to increase SMN protein level by 1.5 times after 24 hrs by HTRF assay
[2] = AUC (0 to 6 hrs) in Sprague-Dawley rat at 10 mg/kg, po; type: ADME, organism-based; set-up: dose 10 mg/kg, time < 6 hr, route oral; settings: in vivo
In short: (§1)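 Male Sprague-Dawley rats got a single oral 10 mg/kg dose as a suspension in 0.5% hydroxypropyl methylcellulose with 0.1% Tween-80. Plasma was sampled at several time points up to 6 h post dose to give AUC0-6h. Total brain concentration was taken at 6 h to give the brain/plasma ratio.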

Homo sapiens [3] = organism: Homo sapiens; assay: Inhibition of mRNA splicing of human SMN2 exon 7 transfected in HEK293H cells assessed as compound concentration required to increase full-length SMN2 mRNA level by 1.5 times after 24 hrs by RT-qPCR analysis relative to GAPDH; type: cell-based
In short: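 HEK293H cells stably carrying the SMN2 minigene (exon 6 to 5' exon 8 fused to firefly luciferase) were plated and held for 6 h, then treated 24 h in duplicate at varying concentrations (0.5% DMSO). Full-length minigene mRNA and GAPDH were quantified by TaqMan RT-qPCR using actual PCR efficiencies. Results were normalized to GAPDH and DMSO and expressed as fold change versus DMSO.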

Homo sapiens [4] = organism: Homo sapiens; assay: Inhibition of mRNA splicing of SMN2 exon 7 in GM03813 fibroblasts derived from SMA patient assessed as maximum fold increase of SMN protein level by 1.5 times after 24 hrs by HTRF assay relative to control
[5] = Ratio of drug level in brain to plasma of Sprague-Dawley rat at 10 mg/kg, po measured at 6 hrs; type: ADME, organism-based; settings: brain and plasma, read-out: BPR; in short: as §1
[6] = Apparent permeability in human Caco2 cells; type: ADME, cell-based; settings: Caco-2
In short: (§2)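 Bidirectional permeability was measured across a Caco-2 cell monolayer. Papp was reported, and efflux was expressed as the B-A/A-B ratio.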

[7] = Efflux ratio of apparent permeability from basolateral to apical over apical to basolateral side in human Caco2 cells; type: ADME, cell-based; settings: Caco-2; in short: as §2
[8] = Protein binding in human plasma; type: ADME, cell-free; settings: read-out: PPB (converted)

Cc1cn2cc(-c3cc4ccc(N5CCN(C)CC5)cc4c(=O)o3)nc2cn1
EC1.5 (Homo sapiens [1]): 120 nM
AUC(0-t) at 6 h [2]: < 10 ng·h/mL

COc1ccc(-c2cc3ccc(N4CCNCC4)cn3c(=O)n2)cc1OC
EC1.5 (Homo sapiens [3]): > 10000 nM
EC1.5 (Homo sapiens [1]): > 10000 nM
fold change (FC) (Homo sapiens [4]): 1

CCN1CCN(c2ccc3cc(-c4cn5cc(C)nc(C)c5n4)c(=O)oc3c2)CC1
EC1.5 (Homo sapiens [3]): 10 nM
EC1.5 (Homo sapiens [1]): 62 nM

Cc1cn2nc(-c3cc(=O)n4cc(N5CCN[C@H](C)C5)ccc4n3)cc2c(C)n1
EC1.5 (Homo sapiens [3]): 11 nM
EC1.5 (Homo sapiens [1]): 71 nM

COc1ccc(-c2cc3ccc(N4CCNCC4)cc3c(=O)[nH]2)cc1OC
EC1.5 (Homo sapiens [3]): 1400 nM
EC1.5 (Homo sapiens [1]): > 10000 nM
fold change (FC) (Homo sapiens [4]): 1.2

Cc1cn2cc(-c3cc4ccc(CCCN(C)C)cc4oc3=O)nc2c(C)n1
EC1.5 (Homo sapiens [3]): 58 nM
EC1.5 (Homo sapiens [1]): 220 nM

Cc1cn2cc(-c3cc4ccc(N5CCNCC5)cc4oc3=O)nc2c(C)n1
EC1.5 (Homo sapiens [3]): 2 nM
EC1.5 (Homo sapiens [1]): 15 nM
AUC(0-t) at 6 h [2]: 340 ng·h/mL
Kp at 6 h [5]: 6.5

COc1ccc(-c2cnc3cc(N4CCNCC4)ccn3c2=O)cc1OC
EC1.5 (Homo sapiens [3]): 3200 nM
EC1.5 (Homo sapiens [1]): > 10000 nM
fold change (FC) (Homo sapiens [4]): 1

Cc1cn2nc(-c3cc(=O)n4cc(N5CCN(C)CC5)ccc4n3)cc2cn1
EC1.5 (Homo sapiens [1]): 300 nM
AUC(0-t) at 6 h [2]: < 10 ng·h/mL

Cc1ccc2nc(-c3cc4ccc(N5CCNCC5)cc4oc3=O)cn2c1
EC1.5 (Homo sapiens [3]): 140 nM
EC1.5 (Homo sapiens [1]): 160 nM

COc1ccc(-c2cc3ccc(N4CCNCC4)cc3oc2=O)cc1
EC1.5 (Homo sapiens [3]): 2000 nM
EC1.5 (Homo sapiens [1]): > 10000 nM
fold change (FC) (Homo sapiens [4]): 1.1

Cc1cn2nc(-c3cc(=O)n4cc(N5CCN(C6CC6)CC5)ccc4n3)cc2c(C)n1
EC1.5 (Homo sapiens [3]): 380 nM
EC1.5 (Homo sapiens [1]): 690 nM

CCc1ccc2nc(-c3cc4ccc(N5CCNCC5)cc4oc3=O)cn2c1
EC1.5 (Homo sapiens [3]): 2700 nM
EC1.5 (Homo sapiens [1]): > 10000 nM

COc1ccc(-c2cc3ccc(N4CCNCC4)cc3oc2=O)cc1OC
EC1.5 (Homo sapiens [3]): 620 nM
EC1.5 (Homo sapiens [1]): > 10000 nM
fold change (FC) (Homo sapiens [4]): 1.3

Cc1cn2cc(-c3cc4ccc(N5CCC(N(C)C)CC5)cc4oc3=O)nc2c(C)n1
EC1.5 (Homo sapiens [3]): 11 nM
EC1.5 (Homo sapiens [1]): 61 nM

COc1ccc(-c2cc(=O)n3cc(N4CCNCC4)ccc3c2)cc1OC
EC1.5 (Homo sapiens [3]): 920 nM
EC1.5 (Homo sapiens [1]): 2500 nM
fold change (FC) (Homo sapiens [4]): 1.6

O=c1oc2cc(N3CCNCC3)ccc2cc1-c1nc2ccccc2s1
EC1.5 (Homo sapiens [3]): 1000 nM
EC1.5 (Homo sapiens [1]): > 10000 nM
fold change (FC) (Homo sapiens [4]): 1

Cc1cn2nc(-c3cc(=O)n4cc(N5CCN6CCC[C@H]6C5)ccc4n3)cc2c(C)n1
EC1.5 (Homo sapiens [3]): 120 nM
EC1.5 (Homo sapiens [1]): 150 nM

Cc1cn2cc(-c3cc(=O)n4cc(N5CCNCC5)ccc4n3)cc(C)c2n1
EC1.5 (Homo sapiens [3]): 48 nM
EC1.5 (Homo sapiens [1]): 60 nM

COc1ccc(-c2cc(=O)n3cc(N4CCNCC4)ccc3n2)cc1OC
EC1.5 (Homo sapiens [3]): 120 nM
EC1.5 (Homo sapiens [1]): 830 nM
fold change (FC) (Homo sapiens [4]): 1.6

Cc1cn2cc(-c3cc4ccc(C5CCN(C)CC5)cc4oc3=O)nc2c(C)n1
EC1.5 (Homo sapiens [3]): 11 nM
EC1.5 (Homo sapiens [1]): 50 nM

O=c1oc2cc(N3CCNCC3)ccc2cc1-c1cn2ccsc2n1
EC1.5 (Homo sapiens [3]): 110 nM
EC1.5 (Homo sapiens [1]): 360 nM
fold change (FC) (Homo sapiens [4]): 1.5

Cc1cn2cc(-c3cc4ccc(N5CCN(C)CC5)cc4oc3=O)nc2c(C)n1
EC1.5 (Homo sapiens [3]): 18 nM
EC1.5 (Homo sapiens [1]): 31 nM
Papp [6]: 1.4 ×10⁻⁶ cm/s
efflux ratio [7]: 1.1
fraction unbound [8]: 0.03
AUC(0-t) at 6 h [2]: 530 ng·h/mL
Kp at 6 h [5]: 0.7

Cc1cn2nc(-c3cc(=O)n4cc(N5CCNCC5)ccc4n3)cc2c(C)n1
EC1.5 (Homo sapiens [3]): 6 nM
EC1.5 (Homo sapiens [1]): 31 nM
Papp [6]: 14 ×10⁻⁶ cm/s
efflux ratio [7]: 2.8
fraction unbound [8]: 0.3
AUC(0-t) at 6 h [2]: 380 ng·h/mL
Kp at 6 h [5]: < 0.1

Cc1cn2cc(-c3cc4ccc(N5CCN6CCC[C@H]6C5)cc4oc3=O)nc2c(C)n1
EC1.5 (Homo sapiens [3]): 21 nM
EC1.5 (Homo sapiens [1]): 66 nM

COc1ccc(-c2nc3ccc(N4CCNCC4)cc3[nH]c2=O)cc1OC
EC1.5 (Homo sapiens [3]): 2200 nM
EC1.5 (Homo sapiens [1]): > 10000 nM
fold change (FC) (Homo sapiens [4]): 1.1

COc1ccc(-c2cn3ccc(N4CCNCC4)cc3nc2=O)cc1OC
EC1.5 (Homo sapiens [3]): > 10000 nM
EC1.5 (Homo sapiens [1]): > 10000 nM
fold change (FC) (Homo sapiens [4]): 1

O=c1oc2cc(N3CCNCC3)ccc2cc1-c1nc2ccccc2[nH]1
EC1.5 (Homo sapiens [3]): 430 nM
EC1.5 (Homo sapiens [1]): > 10000 nM
fold change (FC) (Homo sapiens [4]): 1.2

Cc1cn2cc(-c3cc4ccc(N5C[C@H]6CNC[C@H]6C5)cc4oc3=O)nc2c(C)n1
EC1.5 (Homo sapiens [3]): 1 nM
EC1.5 (Homo sapiens [1]): 13 nM

Cc1cn2cc(-c3cc4ccc(N5CCNCC5)cc4oc3=O)ccc2n1
EC1.5 (Homo sapiens [3]): 5 nM
EC1.5 (Homo sapiens [1]): 66 nM
